Source: ChEMBL document CHEMBL1155496, “Discovery of pyrazolyl propionyl cyclohexenamide derivatives as full agonists for the high affinity niacin receptor GPR109A” (Bioorg Med Chem Lett, 2010)
Values belong to the compound of their own block, whether it stands above or below them.

Key:
[1] = biological target: Hydroxycarboxylic acid receptor 2 (Homo sapiens) (UniProt Q8TDS4); assay: Serum shift in 3H-niacin binding to GPR109A receptor with 4% human serum
[2] = Cmax in mouse at 1 mg/kg, iv and 2 mg/kg, po; format: ADME, organism-based; settings: in vivo
How it was run: (§1)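 Formulated at 0.2 mg/mL in ethanol/PEG/water (10:40:50). Dosed 1 mg/kg IV and 2 mg/kg PO, n = 3 per route. Blood was protein-precipitated with acetonitrile and drug concentration measured by LC/MS/MS.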

[3] = Volume of distribution at steady state in mouse at 1 mg/kg, iv and 2 mg/kg, po; format: ADME, organism-based; settings: in vivo, read-out: Vdss
How it was run: as §1

[4] = Bioavailability in mouse at 1 mg/kg, iv and 2 mg/kg, po; format: ADME, organism-based; settings: in vivo
How it was run: as §1

[5] = Half life in mouse at 1 mg/kg, iv and 2 mg/kg, po; format: ADME, organism-based; settings: in vivo
How it was run: as §1

[6] = Clearance in mouse at 1 mg/kg, iv and 2 mg/kg, po; format: ADME, organism-based; settings: in vivo
How it was run: as §1

[7] = Clearance in rat at 1 mg/kg, iv and 2 mg/kg, po; format: ADME, organism-based; settings: in vivo
How it was run: as §1

[8] = Half life in rat at 1 mg/kg, iv and 2 mg/kg, po; format: ADME, organism-based; settings: in vivo
How it was run: as §1

[9] = Cmax in rat at 1 mg/kg, iv and 2 mg/kg, po; format: ADME, organism-based; settings: in vivo
How it was run: as §1

[10] = Bioavailability in rat at 1 mg/kg, iv and 2 mg/kg, po; format: ADME, organism-based; settings: in vivo
How it was run: as §1

[11] = Volume of distribution at steady state in rat at 1 mg/kg, iv and 2 mg/kg, po; format: ADME, organism-based; settings: in vivo, read-out: Vdss
How it was run: as §1

Cytochrome P450 2C9 = Cytochrome P450 2C9 (Homo sapiens, UniProt P11712); assay: Inhibition of CYP2C9 in human liver microsomes; format: ADME, Microsome
Sequence of Cytochrome P450 2C9 (P11712 whole entry): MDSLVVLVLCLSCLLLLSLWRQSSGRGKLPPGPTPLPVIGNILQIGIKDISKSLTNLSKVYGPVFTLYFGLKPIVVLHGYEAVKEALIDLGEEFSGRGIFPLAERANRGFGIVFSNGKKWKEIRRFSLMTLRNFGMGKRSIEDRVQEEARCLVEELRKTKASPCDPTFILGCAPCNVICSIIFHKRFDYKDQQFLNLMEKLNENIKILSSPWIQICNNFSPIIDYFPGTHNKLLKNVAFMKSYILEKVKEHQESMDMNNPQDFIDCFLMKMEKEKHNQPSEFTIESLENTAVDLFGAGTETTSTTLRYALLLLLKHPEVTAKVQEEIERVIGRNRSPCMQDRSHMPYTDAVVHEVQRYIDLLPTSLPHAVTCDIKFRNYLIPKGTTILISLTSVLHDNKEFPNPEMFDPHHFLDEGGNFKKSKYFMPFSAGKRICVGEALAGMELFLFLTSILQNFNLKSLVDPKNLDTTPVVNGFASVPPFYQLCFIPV

Cytochrome P450 2C8 = biological target: T1, Cytochrome P450 2C8 (Homo sapiens, UniProt P10632); assay: Inhibition of CYP2C8 in human liver microsomes; format: ADME, Microsome
T1 sequence (P10632 whole entry): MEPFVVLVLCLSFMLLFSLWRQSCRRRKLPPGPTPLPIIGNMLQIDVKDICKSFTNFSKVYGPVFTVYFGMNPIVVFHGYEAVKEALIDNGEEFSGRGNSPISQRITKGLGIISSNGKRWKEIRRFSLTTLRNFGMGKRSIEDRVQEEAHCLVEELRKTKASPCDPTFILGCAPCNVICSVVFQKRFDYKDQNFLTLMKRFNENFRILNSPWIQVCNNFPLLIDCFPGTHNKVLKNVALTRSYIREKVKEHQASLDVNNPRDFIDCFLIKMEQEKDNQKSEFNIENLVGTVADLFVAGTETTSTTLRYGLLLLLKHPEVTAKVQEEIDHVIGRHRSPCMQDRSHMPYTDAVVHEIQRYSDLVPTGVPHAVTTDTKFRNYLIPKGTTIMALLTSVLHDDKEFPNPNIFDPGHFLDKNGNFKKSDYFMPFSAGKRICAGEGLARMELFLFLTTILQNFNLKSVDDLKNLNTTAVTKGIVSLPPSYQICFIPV
How it was run: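 Human liver microsomes with taxol as substrate and montelukast as positive control. IC50 determined.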

Adipocyte = assay: Inhibition of lipolysis in human adipocytes assessed as free glycerol level; format: functional, cell-based
How it was run: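 Lipolysis in human adipocytes; free glycerol release measured and used to calculate IC50.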

Sequence of Hydroxycarboxylic acid receptor 2 (Homo sapiens) (Q8TDS4 whole entry): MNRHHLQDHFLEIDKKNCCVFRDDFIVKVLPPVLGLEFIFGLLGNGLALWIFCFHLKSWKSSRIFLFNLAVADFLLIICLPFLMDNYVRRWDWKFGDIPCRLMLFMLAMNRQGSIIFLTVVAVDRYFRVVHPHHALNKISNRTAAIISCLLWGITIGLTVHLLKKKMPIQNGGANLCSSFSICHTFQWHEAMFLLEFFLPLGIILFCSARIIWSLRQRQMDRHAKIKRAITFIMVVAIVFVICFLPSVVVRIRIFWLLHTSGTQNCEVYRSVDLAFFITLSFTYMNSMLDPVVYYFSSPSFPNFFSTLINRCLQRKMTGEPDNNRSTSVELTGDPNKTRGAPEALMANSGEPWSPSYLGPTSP

SMILES: O=C(CCc1cnn(-c2ccc(O)cc2)c1)Nc1ccccc1C(=O)O
Cmax [2]: 480 nM
Vd [3]: 3.56 L/kg
serum shift [1]: 70
bioavailability [4]: 21%
half-life [5]: 3.5 h
clearance [6]: 17 mL/min/kg

SMILES: O=C(CCc1ccn(-c2ccccc2)n1)Nc1ccccc1C(=O)O
IC50 (Cytochrome P450 2C9): 2.5 µM
IC50 (Cytochrome P450 2C8): 2.7 µM

SMILES: Cc1c(CC(C)C(=O)Nc2ccccc2C(=O)O)cnn1-c1ccc(O)cc1 (stereo unspecified)
IC50 (Cytochrome P450 2C9): 22 µM
IC50 (Adipocyte): 0.06 µM
serum shift [1]: 60
IC50 (Cytochrome P450 2C8): 34 µM

SMILES: O=C(CCc1cnn(-c2ccccc2)c1)Nc1ccccc1C(=O)O
IC50 (Cytochrome P450 2C9): 15 µM
serum shift [1]: 40

SMILES: O=C(O)c1cccnc1 [NIACIN]
IC50 (Adipocyte): 0.08 µM

SMILES: O=C(CCc1cnn(-c2ccc(O)cn2)c1)NC1=C(C(=O)O)CCCC1
Cmax [2]: 11500 nM
Vd [3]: 0.4 L/kg
IC50 (Cytochrome P450 2C9): > 50 µM
serum shift [1]: 240
bioavailability [4]: 46%
half-life [5]: 3.3 h
clearance [6]: 1.2 mL/min/kg

SMILES: O=C(CCc1ccc(-c2ccc(O)cc2Cl)cc1)Nc1ccccc1C(=O)O
Cmax [2]: 930 nM
serum shift [1]: > 5000
bioavailability [4]: 4.6%

Continued, values first:

serum shift [1]: 200
SMILES: CC(Cc1ccn(-c2ccc(O)cn2)n1)C(=O)Nc1ccccc1C(=O)O (stereo unspecified)

serum shift [1]: 900
SMILES: CC(Cc1ccn(-c2ccc(O)cn2)n1)C(=O)NC1=C(C(=O)O)CCCC1 (stereo unspecified)

clearance [7]: 28 mL/min/kg
half-life [8]: 0.74 h
Cmax [9]: 30 nM
serum shift [1]: 30
bioavailability [10]: 4.5%
Vd [11]: 0.36 L/kg
SMILES: CC(Cc1ccn(-c2ccc(O)cn2)n1)C(=O)NC1=C(C(=O)O)CCC(c2cccc(F)c2F)C1 (stereo unspecified)

serum shift [1]: 290
SMILES: CC(Cc1ccn(-c2ccc(O)cn2)n1)C(=O)NC1=C(C(=O)O)CC[C@@H](C)C1 (stereo partly specified)

serum shift [1]: 1000
SMILES: O=C(CCc1ccn(-c2ccc(O)cn2)n1)NC1=C(C(=O)O)CCCC1

serum shift [1]: 30
SMILES: CC(Cc1ccn(-c2ccc(O)cn2)n1)C(=O)NC1=C(C(=O)O)CCC(c2cc(F)c(F)c(F)c2)C1 (stereo unspecified)

serum shift [1]: 40
SMILES: CC(Cc1ccn(-c2ccc(O)cn2)n1)C(=O)NC1=C(C(=O)O)CCC(c2cccc(F)c2)C1 (stereo unspecified)

clearance [7]: 8.6 mL/min/kg
half-life [8]: 5.5 h
Cmax [9]: 1580 nM
IC50 (Cytochrome P450 2C9): 23 µM
serum shift [1]: 100
bioavailability [10]: 39%
IC50 (Cytochrome P450 2C8): 7.7 µM
Vd [11]: 0.53 L/kg
SMILES: CC(Cc1ccn(-c2ccc(O)cn2)n1)C(=O)NC1=C(C(=O)O)CC(c2cc(F)cc(F)c2)CC1 (stereo unspecified)

Cmax [2]: 4780 nM
Vd [3]: 0.68 L/kg
IC50 (Cytochrome P450 2C9): > 100 µM
IC50 (Adipocyte): 0.07 µM
serum shift [1]: 50
IC50 (Cytochrome P450 2C8): > 100 µM
bioavailability [4]: 52%
half-life [5]: 4.8 h
clearance [6]: 3.5 mL/min/kg
SMILES: Cc1c(CC(C)C(=O)NC2=C(C(=O)O)CCCC2)cnn1-c1ccc(O)cc1 (stereo unspecified)

serum shift [1]: 170
SMILES: O=C(CCc1ccn(-c2ccc(O)cn2)n1)Nc1ccccc1C(=O)O

serum shift [1]: 110
SMILES: CCCC1CCC(C(=O)O)=C(NC(=O)C(C)Cc2ccn(-c3ccc(O)cn3)n2)C1 (stereo unspecified)
